The text below walks through data of ChEMBL document CHEMBL1641497, “A potent and selective indole N-type calcium channel (Ca(v)2.2) blocker for the treatment of pain” (Bioorg Med Chem Lett, 2011).

Data set [1] has as its target T1, Voltage-dependent N-type calcium channel subunit alpha-1B (Homo sapiens, UniProt Q00975). Description: Blockade of Cav2.2 channel at 10 uM by fluorescent calcium-influx assay. In outline: (§1)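 […] Cav2.2 channel block measured in vitro with a fluorescent calcium-influx (FLIPR) assay. Results are reported as % inhibition at 10 μM, with an IC50 (μM) for selected compounds.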
Target sequence in this assay (Q00975 whole entry, looked up): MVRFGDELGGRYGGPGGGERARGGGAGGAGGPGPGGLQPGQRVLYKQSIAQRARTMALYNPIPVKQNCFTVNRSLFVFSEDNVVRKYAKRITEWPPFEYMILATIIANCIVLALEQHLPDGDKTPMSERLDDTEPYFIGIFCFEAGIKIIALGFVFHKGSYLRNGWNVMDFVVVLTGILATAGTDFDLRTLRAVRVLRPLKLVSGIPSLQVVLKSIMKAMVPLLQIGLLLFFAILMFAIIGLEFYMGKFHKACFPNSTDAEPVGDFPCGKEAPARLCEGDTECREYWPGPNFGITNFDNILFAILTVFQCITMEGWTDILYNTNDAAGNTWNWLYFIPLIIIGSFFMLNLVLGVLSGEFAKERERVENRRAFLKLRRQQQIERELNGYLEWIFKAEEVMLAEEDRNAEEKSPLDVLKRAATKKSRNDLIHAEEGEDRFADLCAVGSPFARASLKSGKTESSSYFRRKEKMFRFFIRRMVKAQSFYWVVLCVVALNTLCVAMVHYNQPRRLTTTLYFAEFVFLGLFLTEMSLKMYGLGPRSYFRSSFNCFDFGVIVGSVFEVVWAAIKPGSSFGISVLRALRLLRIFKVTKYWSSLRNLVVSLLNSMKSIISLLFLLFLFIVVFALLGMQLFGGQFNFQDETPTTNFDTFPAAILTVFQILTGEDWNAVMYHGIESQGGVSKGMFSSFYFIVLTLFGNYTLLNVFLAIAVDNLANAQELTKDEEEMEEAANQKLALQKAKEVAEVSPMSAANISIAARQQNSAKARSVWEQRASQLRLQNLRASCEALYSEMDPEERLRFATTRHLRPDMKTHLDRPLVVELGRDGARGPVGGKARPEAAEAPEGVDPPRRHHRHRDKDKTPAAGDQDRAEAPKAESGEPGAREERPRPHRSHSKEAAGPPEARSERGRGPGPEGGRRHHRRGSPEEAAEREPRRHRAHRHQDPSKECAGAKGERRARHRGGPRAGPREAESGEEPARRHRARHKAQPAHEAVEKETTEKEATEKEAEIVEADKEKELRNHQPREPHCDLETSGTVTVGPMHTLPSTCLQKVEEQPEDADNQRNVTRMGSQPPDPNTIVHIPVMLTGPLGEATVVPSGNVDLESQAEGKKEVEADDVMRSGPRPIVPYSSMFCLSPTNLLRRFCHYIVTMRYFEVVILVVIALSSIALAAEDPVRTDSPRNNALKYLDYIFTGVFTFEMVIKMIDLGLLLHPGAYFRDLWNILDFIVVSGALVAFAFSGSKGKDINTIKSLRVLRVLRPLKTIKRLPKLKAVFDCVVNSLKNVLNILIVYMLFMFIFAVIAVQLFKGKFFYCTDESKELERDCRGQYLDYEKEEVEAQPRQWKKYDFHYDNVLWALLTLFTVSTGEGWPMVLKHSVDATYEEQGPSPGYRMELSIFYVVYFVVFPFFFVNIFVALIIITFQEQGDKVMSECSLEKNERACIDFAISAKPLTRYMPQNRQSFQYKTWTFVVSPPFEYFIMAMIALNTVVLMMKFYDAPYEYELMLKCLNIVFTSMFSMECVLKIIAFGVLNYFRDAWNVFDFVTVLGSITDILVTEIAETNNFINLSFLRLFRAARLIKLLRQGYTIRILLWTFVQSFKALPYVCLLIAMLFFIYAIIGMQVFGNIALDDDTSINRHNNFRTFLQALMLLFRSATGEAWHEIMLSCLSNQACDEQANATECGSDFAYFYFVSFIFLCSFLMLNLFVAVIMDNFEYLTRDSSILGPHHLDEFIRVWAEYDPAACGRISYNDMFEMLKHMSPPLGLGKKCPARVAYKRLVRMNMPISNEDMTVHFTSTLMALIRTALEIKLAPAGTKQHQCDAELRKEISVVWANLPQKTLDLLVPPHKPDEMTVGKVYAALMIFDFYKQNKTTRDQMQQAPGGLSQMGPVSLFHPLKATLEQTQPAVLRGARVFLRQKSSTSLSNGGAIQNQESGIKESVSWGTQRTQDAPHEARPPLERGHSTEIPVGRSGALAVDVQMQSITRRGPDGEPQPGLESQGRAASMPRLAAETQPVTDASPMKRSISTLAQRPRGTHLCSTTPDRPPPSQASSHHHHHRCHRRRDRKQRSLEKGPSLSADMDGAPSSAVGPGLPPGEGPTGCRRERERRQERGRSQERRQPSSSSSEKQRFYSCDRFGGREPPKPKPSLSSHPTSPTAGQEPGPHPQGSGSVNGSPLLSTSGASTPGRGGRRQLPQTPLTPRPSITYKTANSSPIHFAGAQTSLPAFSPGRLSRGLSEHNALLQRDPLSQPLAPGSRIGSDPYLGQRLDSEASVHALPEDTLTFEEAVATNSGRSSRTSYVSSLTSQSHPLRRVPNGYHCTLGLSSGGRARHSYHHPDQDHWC

The target of data set [2] is Cav1.2 (voltage-dependent L-type calcium channel subunit alpha-1C) (Homo sapiens, UniProt Q13936). Description: Blockade of Cav1.2 channel at 10 uM by fluorescent calcium-influx assay. In outline: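 Cav1.2 (L-type) channel block measured with a fluorescent calcium-influx FLIPR assay. Results are reported as % inhibition at 10 μM test concentration.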
In data set [3] the target is T1, Voltage-dependent N-type calcium channel subunit alpha-1B. The experiment in a line: Blockade of Cav2.2 channel by fluorescent calcium-influx assay. In outline:
as §1
Target sequence in this assay (Q00975 whole entry): as the sequence (Q00975 whole entry, looked up) above

Data set [4] addresses T2, Nuclear receptor subfamily 1 group I member 2 (Homo sapiens, UniProt O75469).
T2 sequence (O75469 whole entry): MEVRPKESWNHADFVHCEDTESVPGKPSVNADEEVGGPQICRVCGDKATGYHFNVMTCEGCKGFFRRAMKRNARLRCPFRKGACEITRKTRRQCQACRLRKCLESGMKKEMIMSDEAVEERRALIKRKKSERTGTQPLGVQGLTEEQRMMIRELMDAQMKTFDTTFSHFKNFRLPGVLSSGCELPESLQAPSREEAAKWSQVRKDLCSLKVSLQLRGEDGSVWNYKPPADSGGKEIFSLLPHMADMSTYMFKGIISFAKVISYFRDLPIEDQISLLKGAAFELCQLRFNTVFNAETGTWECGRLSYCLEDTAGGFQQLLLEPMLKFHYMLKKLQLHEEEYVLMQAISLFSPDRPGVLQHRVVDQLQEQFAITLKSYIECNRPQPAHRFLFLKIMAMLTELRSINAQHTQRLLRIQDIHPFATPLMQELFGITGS
The experiment in a line: Activity at PXR by induction assay.

Data set [5] deals with Nav1.5 (sodium channel protein type 5 subunit alpha) (Homo sapiens, UniProt Q14524). The experiment in a line: Blockade of Nav1.5 channel at 10 uM by fluorescent […] assay.
Data set [6] in a line: Half life in rat at 1 mg/kg, iv and 3 mg/kg, po. To be noted: in vivo. It is filed as ADME, organism-based. In outline:
(§2)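 Rat PK with 1.0 mg/kg IV and 3.0 mg/kg PO doses, based on plasma analysis. Parameters: Cmax, dose-normalized AUC (μM h kg/mg), plasma clearance (mL/min/kg), Vdss (L/kg), T1/2 (h) and oral bioavailability (%).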

A short description of data set [7]: Metabolic stability in human liver microsomes assessed as compound remaining after 60 mins. It is filed as ADME, Microsome. The settings on record: read-out: Stability. In outline:
(§3)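 Compounds incubated with human or rat liver microsomes for 60 min. Read-out is the percent of parent compound remaining.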
For orientation: Liver microsomes are a subcellular fraction often used to study metabolism.

The nature of data set [8]: Oral bioavailability in rat at 3 mg/kg. The format is ADME, organism-based. The settings on record: in vivo. In outline: as §2
Data set [9] in a line: Plasma clearance in rat at 1 mg/kg, iv and 3 mg/kg, po. The format is ADME, organism-based. In outline: as §2
The subject of data set [10] is Rattus norvegicus. Description: Dose normalized AUC in rat at 1 mg/kg, iv and 3 mg/kg, po. The format is ADME, organism-based. To be noted: in vivo. In outline:
as §2

The nature of data set [11]: Metabolic stability in rat liver microsomes assessed as compound remaining after 60 mins. To be noted: read-out: Stability. It is filed as ADME, Microsome. In outline:
as §3

The subject of data set [12] is hERG (Homo sapiens). The experiment in a line: Blockade of hERG channel at 10 uM by displacement of MK-0499 binding. Background: Block of hERG is tested as a sign of cardiac risk.

Sequence of Cav1.2 (voltage-dependent L-type calcium channel subunit alpha-1C) (Q13936 whole entry): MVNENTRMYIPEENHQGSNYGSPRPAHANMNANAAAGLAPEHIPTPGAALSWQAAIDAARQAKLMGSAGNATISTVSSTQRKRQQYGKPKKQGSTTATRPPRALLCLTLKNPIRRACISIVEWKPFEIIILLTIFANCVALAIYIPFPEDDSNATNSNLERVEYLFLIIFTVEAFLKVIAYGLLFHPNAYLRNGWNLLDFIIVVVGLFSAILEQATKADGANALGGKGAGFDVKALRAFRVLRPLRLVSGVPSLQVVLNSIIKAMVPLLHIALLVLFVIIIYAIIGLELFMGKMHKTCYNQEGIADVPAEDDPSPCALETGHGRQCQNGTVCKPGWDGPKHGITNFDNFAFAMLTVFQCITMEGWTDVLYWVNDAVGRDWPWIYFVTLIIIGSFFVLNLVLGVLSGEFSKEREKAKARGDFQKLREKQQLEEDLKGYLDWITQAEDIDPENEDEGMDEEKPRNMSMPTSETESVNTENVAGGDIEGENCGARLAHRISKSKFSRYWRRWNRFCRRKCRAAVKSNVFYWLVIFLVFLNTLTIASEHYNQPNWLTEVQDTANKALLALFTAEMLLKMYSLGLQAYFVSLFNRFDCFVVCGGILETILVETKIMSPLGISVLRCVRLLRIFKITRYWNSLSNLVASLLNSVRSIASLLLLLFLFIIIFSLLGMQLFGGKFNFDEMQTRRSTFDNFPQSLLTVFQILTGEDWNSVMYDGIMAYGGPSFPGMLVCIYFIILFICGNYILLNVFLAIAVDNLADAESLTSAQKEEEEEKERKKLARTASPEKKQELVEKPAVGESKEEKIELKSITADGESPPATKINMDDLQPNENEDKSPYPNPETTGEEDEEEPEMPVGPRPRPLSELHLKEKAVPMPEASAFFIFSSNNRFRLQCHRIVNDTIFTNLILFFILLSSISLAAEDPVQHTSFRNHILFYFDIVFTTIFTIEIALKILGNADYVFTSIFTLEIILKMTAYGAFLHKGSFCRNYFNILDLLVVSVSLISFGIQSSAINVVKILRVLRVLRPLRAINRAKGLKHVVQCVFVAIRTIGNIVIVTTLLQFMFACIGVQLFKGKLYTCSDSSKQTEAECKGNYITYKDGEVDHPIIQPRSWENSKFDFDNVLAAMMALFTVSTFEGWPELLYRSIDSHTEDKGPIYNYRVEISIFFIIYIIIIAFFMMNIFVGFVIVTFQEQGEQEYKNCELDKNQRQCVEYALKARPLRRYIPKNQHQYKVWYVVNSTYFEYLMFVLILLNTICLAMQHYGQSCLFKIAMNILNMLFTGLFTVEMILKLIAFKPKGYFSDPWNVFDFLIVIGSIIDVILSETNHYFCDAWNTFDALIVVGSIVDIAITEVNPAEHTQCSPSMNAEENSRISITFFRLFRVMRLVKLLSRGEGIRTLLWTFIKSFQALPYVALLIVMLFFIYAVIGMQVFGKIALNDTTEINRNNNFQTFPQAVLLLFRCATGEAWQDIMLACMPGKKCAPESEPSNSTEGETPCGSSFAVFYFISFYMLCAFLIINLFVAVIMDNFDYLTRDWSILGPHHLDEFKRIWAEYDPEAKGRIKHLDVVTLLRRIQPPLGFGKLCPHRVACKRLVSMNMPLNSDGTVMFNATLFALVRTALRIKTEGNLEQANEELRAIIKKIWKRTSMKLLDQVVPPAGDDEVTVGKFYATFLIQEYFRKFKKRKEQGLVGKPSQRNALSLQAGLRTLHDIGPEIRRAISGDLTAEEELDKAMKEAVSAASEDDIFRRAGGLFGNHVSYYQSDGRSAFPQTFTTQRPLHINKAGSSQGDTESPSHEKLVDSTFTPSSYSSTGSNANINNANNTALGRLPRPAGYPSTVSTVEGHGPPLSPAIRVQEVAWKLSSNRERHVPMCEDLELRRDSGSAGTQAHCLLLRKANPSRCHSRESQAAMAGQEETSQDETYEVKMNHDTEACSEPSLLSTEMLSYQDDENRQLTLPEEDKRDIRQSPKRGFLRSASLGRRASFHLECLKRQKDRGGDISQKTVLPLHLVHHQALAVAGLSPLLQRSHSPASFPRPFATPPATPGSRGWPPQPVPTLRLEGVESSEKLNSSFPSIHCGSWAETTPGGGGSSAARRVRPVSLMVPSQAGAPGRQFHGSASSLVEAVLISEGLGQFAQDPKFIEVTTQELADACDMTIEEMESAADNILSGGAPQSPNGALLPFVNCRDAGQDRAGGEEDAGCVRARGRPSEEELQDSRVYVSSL

For orientation: inhibition means the relative decrease from the control value, in per cent. Usually IC50 stands for the point on the concentration scale where inhibition reaches its midpoint. With `Cc1cc(C)cc(-c2cc3cc(C(C)(C)C(=O)N(C)C)ccc3n2CC(C)O)c1` (stereo not given), in data set [1], the inhibition came to 89%. Besides, in data set [2], the inhibition at 10 µM turned out to be 52%. Also, the IC50 in data set [3] stood at 870 nM.

A word on the EC50: it is the concentration that produces a half-maximal response. Read a high EC50 as a need for much substance. On to `CC(C)(C)NC(=O)Cn1c(C(C)(C)C)cc2cc(C(C)(C)C(=O)NC(C)(C)C)ccc21`, for which, in [4], it took 570 nM to reach a half-maximal effect (EC50). In data set [2], the inhibition at 10 µM stood at 47%.

Turning to `Cc1cc(C)cc(-c2cc3cc(C(C)(C)C(=O)NC4CC4)ccc3n2CC(C)O)c1` (stereo not given), in [1], the inhibition was 89%. Also, the IC50 in [3] amounted to 1150 nM.

Consider `Cc1cc(C)cc(-c2cc3cc(C(C)(C)C(=O)NC(C)(C)C)ccc3[nH]2)c1`, for which the inhibition in data set [1] worked out at 78%.

As for `CCCN[C@@H](C)c1c(-c2cc(C)cc(C)c2)[nH]c2ccc(C(C)(C)C(=O)N3C4CCC3CC4)cc12`, the results for the inhibition at 10 µM in data set [5] and in data set [2] were 44% and 62%, respectively. Also, the IC50 in data set [3] amounted to 880 nM.

The molecule `CC(C)(C)NC(=O)Cn1c(-c2ccc(F)cc2)cc2cc(C(C)(C)C(=O)NC(C)(C)C)ccc21` returned a half-maximal effective concentration (EC50) in data set [4] above 30000 nM. Besides, in [2], the inhibition at 10 µM was found to be 82%.

In data set [4], `COc1ccccc1-c1cc2cc(C(C)(C)C(=O)NC(C)(C)C)ccc2n1CC(=O)NC(C)(C)C` gave an EC50 of 740 nM. In addition, the inhibition at 10 µM in data set [2] is 60%.

As to `CC(C)(C)NC(=O)Cn1c(C(=O)NC(C)(C)C)cc2cc(C(C)(C)C(=O)NC(C)(C)C)ccc21`, the EC50 in data set [4] came out at 6640 nM. For the same molecule, the inhibition at 10 µM in data set [2] is 24%.

With `CC(C)(C)NC(=O)Cn1c(-c2cc(C(F)(F)F)cc(C(F)(F)F)c2)cc2cc(C(C)(C)C(=O)NC(C)(C)C)ccc21`, a half-maximal response in data set [4] (EC50) required 10800 nM. In addition, the inhibition at 10 µM in data set [2] stood at 61%.

Usually half-life stands for the time in which the quantity being followed falls by half. A lower half-life goes with fast loss. Broadly, the bioavailability is the share of a dose that reaches the circulation, judged against a reference dose that is usually intravenous. As for `CC(C)(C)NC(=O)Cn1c(-c2ccccc2OC(F)(F)F)cc2cc(C(C)(C)C(=O)NC(C)(C)C)ccc21`, the half-maximal effective concentration (EC50) in data set [4] was above 30000 nM. This molecule also showed a half-life in data set [6] of 2.68 h. Moreover, the inhibition at 10 µM in data set [2] is 79%. The remaining at 1 h in data set [7] turned out to be 0.04%; in [11], 2.5%. For the same molecule, the bioavailability in data set [8] amounted to 38%. In addition, the clearance in data set [9] is 21 mL/min/kg. Further, the AUC in data set [10] was 0.57 µM·kg·h/mg.

As to `CC(C)(C)NC(=O)Cn1c(-c2cccc(OC(F)(F)F)c2)cc2cc(C(C)(C)C(=O)NC(C)(C)C)ccc21`, the EC50 in [4] was above 30000 nM. The half-life in [6] is 2.27 h. Further, the inhibition at 10 µM in [2] was 93%. Besides, the remaining at 1 h turned out to be 0.82% in data set [7] and 22% in [11]. In [8], this molecule displayed a bioavailability of 26%. Also, in data set [9], the clearance was determined as 11 mL/min/kg. For the same molecule, the AUC in data set [10] turned out to be 0.83 µM·kg·h/mg.

As to `Cc1cc(C)cc(-c2cc3cc(C(=O)NC(C)(C)C)ccc3n2CC(C)O)c1` (stereo not given), the inhibition in [1] turned out to be 97%. Moreover, the inhibition at 10 µM came out at 90% in data set [2] and 64% in data set [12]. The IC50 in [3] was found to be 680 nM.

For `Cc1cc(C)cc(-c2cc3cc(C(C)(C)C(=O)NCC(F)(F)F)ccc3n2CC(C)O)c1` (stereo not given), in data set [1], the inhibition turned out to be 91%. Besides, in [3], the IC50 came out at 1170 nM.

`Cc1cc(C)cc(-c2cc3cc(C(C)(C)C(=O)NC(C)(C)C)ccc3n2CC(=O)NC(C)(C)C)c1`: the inhibition in data set [1] was found to be 98%. The concentration for a half-maximal effect (EC50) in [4] is above 30000 nM. The inhibition at 10 µM in data set [2] is 78%; in [12] it was 33%. The IC50 in data set [3] came out at 190 nM.

`Cc1cc(C)cc(-c2cc3cc(C(C)(C)C(=O)NC(C)(C)C)ccc3n2C(=O)OC(C)(C)C)c1`: the inhibition in [1] worked out at 59%.

`CC(C)(C)NC(=O)C(c1ccccn1)n1ccc2cc(C(C)(C)C(=O)NC(C)(C)C)ccc21` (stereo not given): the EC50 in data set [4] came to 600 nM. For the same molecule, in data set [2], the inhibition at 10 µM stood at 64%.

As to `Cc1cc(C)cc(-c2cc3cc(C(C)(C)C(=O)NC(C)(C)C)ccc3n2Cc2c(C)noc2C)c1`, the inhibition in [1] turned out to be 99%. In [3], the IC50 came out at 540 nM. The molecule further had an inhibition at 10 µM in data set [12] of 65%.

As for `Cc1cc(C)cc(-c2cc3cc(C(C)(C)CO)ccc3n2CC(C)O)c1` (stereo not given), the inhibition in data set [1] worked out at 44%. Further, the inhibition at 10 µM in data set [2] came out at 32%.

`Cc1cc(C)cc(-c2cc3cc(OC(F)(F)F)ccc3n2CC(C)O)c1` (stereo not given): the inhibition in data set [1] was found to be 36%. Moreover, in [2], the inhibition at 10 µM amounted to 43%.

Take `COC(=O)C(C)(C)c1ccc2c(c1)cc(-c1cc(C)cc(C)c1)n2CC(C)O` (stereo not given): in data set [1], the inhibition was determined as 70%. Further, in data set [2], the inhibition at 10 µM amounted to 64%.

As to `COCCn1c(-c2cc(C)cc(C)c2)cc2cc(C(C)(C)C(=O)NC(C)(C)C)ccc21`, the inhibition in data set [1] stood at 99%. The inhibition at 10 µM in [2] came to 70%. Besides, in data set [3], the IC50 is 520 nM.

In turn, `CC(C)(C)NC(=O)Cn1c(-c2ccc(F)cc2F)cc2cc(C(C)(C)C(=O)NC(C)(C)C)ccc21` came in with an EC50 in [4] of 940 nM. For the same molecule, the inhibition at 10 µM in data set [2] came to 93%.

For `Cc1cc(C)cc(-c2cc3cc(C(C)(C)C(=O)NC(C)(C)C)ccc3n2Cc2ccc(Cl)cc2)c1`, the inhibition in data set [1] was determined as 36%.

In [4], `CC(C)(C)NC(=O)Cn1c(-c2cc(F)cc(C(F)(F)F)c2)cc2cc(C(C)(C)C(=O)NC(C)(C)C)ccc21` gave an EC50 above 30000 nM. Besides, the inhibition at 10 µM in [2] was 88%.

As to `CCOC(=O)C(C)(C)c1ccc2c(c1)c([C@H](C)CO)c(-c1cc(C)cc(C)c1)n2C(=O)OC(C)(C)C`, the inhibition at 10 µM was determined as 25% in [5] and 40% in [2]. Besides, in [3], the IC50 is 600 nM.

In the case of `Cc1cc(C)cc(-c2cc3cc(C(C)(C)C(=O)NC(C)(C)C)ccc3n2CC(=O)OC(C)(C)C)c1`, in data set [1], the inhibition was found to be 91%. The inhibition at 10 µM in data set [2] is 48%; in data set [12] it was 60%. In addition, in data set [3], the half-inhibitory concentration (IC50) stood at 660 nM.

Regarding `CC(C)(C)NC(=O)Cn1c(-c2ccccc2)cc2cc(C(C)(C)C(=O)NC(C)(C)C)ccc21`, in data set [4], the half-maximal effective concentration (EC50) was 1810 nM. Also, the inhibition at 10 µM in data set [2] amounted to 79%.
